According to ChEMBL document CHEMBL4152356, “Amphipathic sulfonamidobenzamides mimicking small antimicrobial marine natural products; investigation of antibacterial and anti-biofilm activity against antibiotic resistant clinical isolates” (Bioorg Med Chem, 2018):

Assays:
Assay type in all cases: functional
Pseudomonas aeruginosa [1] = assay: Antibacterial activity against imipenem 14-type carbapenemase-producing Pseudomonas aeruginosa K4424 clinical isolate after 24 hrs by microdilution method; conditions: K4424, 24 h
How it was run: (§1)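 Clinical isolate screen by broth microdilution with about 1-1.2 × 10^6 cells/ml and 24 h incubation. MIC is the lowest concentration with no growth. For isolate collections, MIC90 is the MIC inhibiting ≥90% of isolates. Multidrug resistance was defined as resistance to at least […] antimicrobial class.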

Enterococcus sp. = assay: Antibacterial activity against Enterococcus sp. clinical isolates after 24 hrs by microdilution method; how it was run: as §1
Pseudomonas aeruginosa [2] = assay: Antibacterial activity against Verona integron-encoded metallo-beta-lactamase 4-producing Pseudomonas aeruginosa K3473 clinical isolate after 24 hrs by microdilution method; conditions: K3473, 24 h; how it was run: as §1
Staphylococcus aureus [3] = assay: Antibacterial activity against methicillin resistant Staphylococcus aureus N315 clinical isolate after 24 hrs by microdilution method; conditions: N315, 24 h
How it was run: (§2)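 Broth microdilution in Mueller-Hinton broth (modified CLSI M07-A9), clinical isolates at about 1-1.2 × 10^6 cells/ml. Inoculum mixed 1:1 with serial compound dilutions; stocks made in up to 100% DMSO, final DMSO ≤1%. Incubated 24 h.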

Klebsiella pneumoniae [4] = assay: Antibacterial activity against New Delhi metallo-beta-lactamase 1/oxacillinase 181-producing Klebsiella pneumoniae 50531633 clinical isolate after 24 hrs by microdilution method; conditions: Klebsiella pneumoniae, 50531633, 24 h; how it was run: as §1
Enterococcus faecium [5] = assay: Antibacterial activity against vancomycin resistant Enterococcus faecium TUH50-22 clinical isolate after 24 hrs by microdilution method; conditions: TUH50-22, 24 h; how it was run: as §2
[6] = system: Staphylococcus epidermidis; assay: Antibacterial activity against methicillin resistant Staphylococcus epidermidis RP62A ATCC 35984/CCUG 31568 after 48 hrs by microdilution method; conditions: RP62A ATCC 35984/CCUG 31568, 48 h
How it was run: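 Broth microdilution (modified CLSI M07-A9) against the MRSE reference strain. Inoculum of about 2.5-3 × 10^4 cells/ml in Mueller-Hinton broth mixed 1:1 with serial compound dilutions; final DMSO ≤1%. Incubated 35 °C, 48 h.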

Acinetobacter baumannii [7] = assay: Antibacterial activity against colistin-resistant oxacillinase 23-producing Acinetobacter baumannii K63-58 clinical isolate after 24 hrs by microdilution method; conditions: K63-58, 24 h; how it was run: as §2
Staphylococcus aureus [8] = assay: Antibacterial activity against methicillin resistant Staphylococcus aureus WIS clinical isolate after 24 hrs by microdilution method; how it was run: as §2
Pseudomonas aeruginosa [9] = assay: Antibacterial activity against Verona integron-encoded metallo-beta-lactamase-producing Pseudomonas aeruginosa 50,692,520 clinical isolate after 24 hrs by microdilution method; conditions: Pseudomonas aeruginosa, 50,692,520, 24 h; how it was run: as §1
Acinetobacter baumannii [10] = assay: Antibacterial activity against oxacillinase 23-producing Acinetobacter baumannii K47-42 clinical isolate after 24 hrs by microdilution method; conditions: K47-42, 24 h; how it was run: as §2
Pseudomonas aeruginosa [11] = assay: Antibacterial activity against Pseudomonas aeruginosa PAO1 DSM 19880 ATCC 15692 after 48 hrs by microdilution method; conditions: PAO1 DSM 19880 ATCC 15692, 48 h
How it was run: (§3)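 Broth microdilution (CLSI M07-A9, modified) in Mueller-Hinton broth; inoculum about 2.5-3 × 10^4 cells/ml mixed 1:1 with serial compound dilutions. Stock solutions in up to 100% DMSO, final DMSO ≤1%. Incubated 35 °C for 48 h.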

Escherichia coli [12] = assay: Antibacterial activity against New Delhi metallo-beta-lactamase 1-producing Escherichia coli 50,676,002 clinical isolate after 24 hrs by microdilution method; conditions: Escherichia coli, 50,676,002, 24 h; how it was run: as §1
Acinetobacter baumannii [13] = assay: Antibacterial activity against oxacillinase 23-producing Acinetobacter baumannii K44-35 clinical isolate after 24 hrs by microdilution method; conditions: K44-35, 24 h; how it was run: as §2
Pseudomonas aeruginosa [14] = assay: Antibacterial activity against New Delhi metallo-beta-lactamase 1-producing Pseudomonas aeruginosa 50,692,172 clinical isolate after 24 hrs by microdilution method; conditions: Pseudomonas aeruginosa, 50,692,172, 24 h; how it was run: as §1
Acinetobacter baumannii [15] = assay: Antibacterial activity against oxacillinase 24-producing Acinetobacter baumannii K55-13 clinical isolate after 24 hrs by microdilution method; conditions: K55-13, 24 h; how it was run: as §2
Enterococcus faecium [16] = assay: Antibacterial activity against vancomycin resistant Enterococcus faecium 50,901,530 clinical isolate after 24 hrs by microdilution method; conditions: Enterococcus faecium, 50,901,530, 24 h; how it was run: as §2
Staphylococcus aureus [17] = assay: Antibacterial activity against Staphylococcus aureus clinical isolates after 24 hrs by microdilution method; how it was run: as §1
Klebsiella pneumoniae [18] = assay: Antibacterial activity against Verona integron-encoded metallo-beta-lactamase 1-producing Klebsiella pneumoniae 50,667,959 clinical isolate after 24 hrs by microdilution method; conditions: Klebsiella pneumoniae, 50,667,959, 24 h; how it was run: as §1
Bacillus subtilis = assay: Antibacterial activity against Bacillus subtilis 168 ATCC 23857 after 48 hrs by microdilution method; conditions: subsp. subtilis str. 168 ATCC 23857, 48 h; how it was run: as §3
Klebsiella pneumoniae [19] = assay: Antibacterial activity against New Delhi metallo-beta-lactamase 1-producing Klebsiella pneumoniae K6645 clinical isolate after 24 hrs by microdilution method; conditions: K6645, 24 h; how it was run: as §1
Klebsiella pneumoniae [20] = assay: Antibacterial activity against Klebsiella pneumoniae clinical isolates after 24 hrs by microdilution method; how it was run: as §1
Staphylococcus aureus [21] = assay: Antibacterial activity against methicillin resistant Staphylococcus aureus IHT 99040 clinical isolate after 24 hrs by microdilution method; conditions: IHT 99040, 24 h; how it was run: as §2
Enterococcus faecium [22] = assay: Antibacterial activity against vancomycin resistant Enterococcus faecium 50,758,899 clinical isolate after 24 hrs by microdilution method; conditions: Enterococcus faecium, 50,758,899, 24 h; how it was run: as §2
Pseudomonas aeruginosa [23] = assay: Antibacterial activity against Verona integron-encoded metallo-beta-lactamase 2-producing Pseudomonas aeruginosa K347 clinical isolate after 24 hrs by microdilution method; conditions: K347, 24 h; how it was run: as §1
Staphylococcus aureus [24] = assay: Antibacterial activity against methicillin resistant Staphylococcus aureus NCTC 10442 clinical isolate after 24 hrs by microdilution method; conditions: NCTC 10442, 24 h; how it was run: as §2
Escherichia coli [25] = assay: Antibacterial activity against Verona integron-encoded metallo-beta-lactamase 29-producing Escherichia coli 50,639,799 clinical isolate after 24 hrs by microdilution method; conditions: Escherichia coli, 50,639,799, 24 h; how it was run: as §1
[26] = system: Corynebacterium glutamicum; assay: Antibacterial activity against Corynebacterium glutamicum ATCC 13032 after 48 hrs by microdilution method; conditions: ATCC 13032, 48 h; how it was run: as §3
Escherichia coli [27] = assay: Antibacterial activity against New Delhi metallo-beta-lactamase 1-producing Escherichia coli 50,739,822 clinical isolate after 24 hrs by microdilution method; conditions: Escherichia coli, 50,739,822, 24 h; how it was run: as §1
Staphylococcus aureus [28] = assay: Antibacterial activity against methicillin resistant Staphylococcus aureus 85/2082 clinical isolate after 24 hrs by microdilution method; conditions: 85/2082, 24 h; how it was run: as §2
Klebsiella pneumoniae [29] = assay: Antibacterial activity against KPC2-producing Klebsiella pneumoniae K4725 clinical isolate after 24 hrs by microdilution method; conditions: K4725, 24 h; how it was run: as §1
Acinetobacter baumannii [30] = assay: Antibacterial activity against oxacillinase 58-producing Acinetobacter baumannii K12-21 clinical isolate after 24 hrs by microdilution method; conditions: K12-21, 24 h; how it was run: as §2

CC(C)(C)c1cc(C(C)(C)C)cc(S(=O)(=O)Nc2cc3ccccc3cc2C(=O)NCCNC(=N)N)c1.Cl
MIC (Pseudomonas aeruginosa [1]): > 64 µg/mL | MIC (Enterococcus sp.): 8 µg/mL | MIC (Pseudomonas aeruginosa [2]): ≥ 32 µg/mL | MIC (Staphylococcus aureus [3]): 4 µg/mL | MIC (Klebsiella pneumoniae [4]): > 32 µg/mL | MIC (Enterococcus faecium [5]): 4 µg/mL | MIC [6]: 4 µg/mL | MIC (Acinetobacter baumannii [7]): 32 µg/mL | MIC (Staphylococcus aureus [8]): 8 µg/mL | MIC (Pseudomonas aeruginosa [9]): ≥ 64 µg/mL | MIC (Acinetobacter baumannii [10]): 32 µg/mL | MIC (Pseudomonas aeruginosa [11]): 32 µg/mL | MIC (Escherichia coli [12]): > 32 µg/mL | MIC (Acinetobacter baumannii [13]): 32 µg/mL | MIC (Pseudomonas aeruginosa [14]): > 64 µg/mL | MIC (Acinetobacter baumannii [15]): 32 µg/mL | MIC (Enterococcus faecium [16]): 8 µg/mL | MIC (Staphylococcus aureus [17]): 4 µg/mL | MIC (Klebsiella pneumoniae [18]): ≥ 32 µg/mL | MIC (Bacillus subtilis): 4 µg/mL | MIC (Klebsiella pneumoniae [19]): 32 µg/mL | MIC (Klebsiella pneumoniae [20]): 16 to 32 µg/mL | MIC (Staphylococcus aureus [21]): 8 µg/mL | MIC (Enterococcus faecium [22]): 8 µg/mL | MIC (Pseudomonas aeruginosa [23]): > 64 µg/mL | MIC (Staphylococcus aureus [24]): 8 µg/mL | MIC (Escherichia coli [25]): ≥ 32 µg/mL | MIC [26]: 2 µg/mL | MIC (Escherichia coli [27]): > 32 µg/mL | MIC (Staphylococcus aureus [28]): 8 µg/mL | MIC (Klebsiella pneumoniae [29]): > 32 µg/mL | MIC (Acinetobacter baumannii [30]): 32 µg/mL

CN(c1ccc(C(=O)NCCCNC(=N)N)cc1)S(=O)(=O)c1cc(C(C)(C)C)cc(C(C)(C)C)c1.Cl
MIC (Pseudomonas aeruginosa [1]): 32 µg/mL | MIC (Enterococcus sp.): 8 to 16 µg/mL | MIC (Pseudomonas aeruginosa [2]): 32 µg/mL | MIC (Staphylococcus aureus [3]): 8 µg/mL | MIC (Klebsiella pneumoniae [4]): ≥ 32 µg/mL | MIC (Enterococcus faecium [5]): 16 µg/mL | MIC [6]: 4 µg/mL | MIC (Acinetobacter baumannii [7]): ≥ 32 µg/mL | MIC (Staphylococcus aureus [8]): 8 µg/mL | MIC (Pseudomonas aeruginosa [9]): 32 µg/mL | MIC (Acinetobacter baumannii [10]): 32 µg/mL | MIC (Pseudomonas aeruginosa [11]): 16 µg/mL | MIC (Escherichia coli [12]): ≥ 32 µg/mL | MIC (Acinetobacter baumannii [13]): ≥ 32 µg/mL | MIC (Pseudomonas aeruginosa [14]): 32 µg/mL | MIC (Acinetobacter baumannii [15]): ≥ 32 µg/mL | MIC (Enterococcus faecium [16]): 16 µg/mL | MIC (Staphylococcus aureus [17]): 4 µg/mL | MIC (Klebsiella pneumoniae [18]): ≥ 32 µg/mL | MIC (Bacillus subtilis): 4 µg/mL | MIC (Klebsiella pneumoniae [19]): 32 µg/mL | MIC (Klebsiella pneumoniae [20]): 32 µg/mL | MIC (Staphylococcus aureus [21]): 8 µg/mL | MIC (Enterococcus faecium [22]): 8 µg/mL | MIC (Pseudomonas aeruginosa [23]): > 32 µg/mL | MIC (Staphylococcus aureus [24]): 8 µg/mL | MIC (Escherichia coli [25]): 32 µg/mL | MIC [26]: 2 µg/mL | MIC (Escherichia coli [27]): ≥ 32 µg/mL | MIC (Staphylococcus aureus [28]): 8 µg/mL | MIC (Klebsiella pneumoniae [29]): ≥ 32 µg/mL | MIC (Acinetobacter baumannii [30]): ≥ 32 µg/mL
